Bioassay records as filed in PubChem.
Shown are actives, neighbours in structure and some others; about 5.1% of the full set was active somewhere.
STAT3 inh – STAT3 signaling inhibition; hit rate 0.89% among 190,000; U3A cells, IL-6 STAT3-luciferase reporter, luminescence; host cell line lacks STAT1; inhibition, % at 5.5 µM;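 active = inhibition above the mean inhibition across all screened compounds plus 3 SD, cut at about 44% in these data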;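 also: 0% = DMSO only wells and 100% = 100 µM nifuroxazide control wells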
STAT1 inh – reduces IFN-gamma driven STAT1 reporter signal | inhibition, % at 5.5 µM | hit rate 0.35% among 200,000 | NIH 3T3 STAT1-luciferase reporter, luminescence;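 active = inhibition above a set limit, the mean inhibition across all tested compounds plus 3 SD, cut at about 34% in these data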;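 also: 0% = IFN-gamma with DMSO and 100% = IFN-gamma with 300 µM nifuroxazide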
APP 5'UTR act – APP 5'UTR luciferase reporter activation; SH-SY5Y APP 5'UTR luciferase reporter, luminescence; zero percent = DMSO vehicle wells; activation, % at 2 µM; hit rate 1% among 190,000; AID 1276;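 active = activation above a set limit, based on mean plus 3 SD of controls, cut at about 140% in these data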
STAT3 activator – STAT3 signaling activation; U3A cells, IL-6 STAT3-luciferase reporter, luminescence; 100% = signal with IL-6 EC80 alone; activation (% of control), % at 5.6 µM; hit rate 0.91% among 190,000; AID 871;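 active = activation above the screen-wide mean of compound activation plus 3 SD, cut at about 130% in these data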;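 also: 0% = background luminescence of wells with medium and substrate only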
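Test system: STAT3-luciferase reporter U3A cells; Detection: reporter luminescence signal; Times: 1 h compound pre-exposure, 6 h IL-6 stimulation, 37 °C; Benchmarks: IL-6-only high control; Also added: IL-6 stimulus at 33 ng/mL final.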
NF-kB neuron act – raises NF-kB expression in human neuronal cells; NF-kB reporter expression; active compounds read high; fold change at 12.5 µM; hit rate 1.6% among 190,000; in the data active = fold change above about 3.3
STAT1 act – activators of IFN-gamma induced STAT1 signaling | hit rate 2.6% among 200,000 | activation (% of control), % at 5.5 µM | NIH 3T3 STAT1-luciferase reporter, luminescence; 100% = IFN-gamma alone, no compound;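 active = activation above the screen-wide mean activation plus 3 SD, cut at about 130% in these data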;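 also: raw ratio to IFN-gamma control signal so 100% means no change and 0% no light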
Starred values were filed as active, the others as inactive.

Results for COc1cccc(CNC(=O)CCC2CCCN(C(=O)c3csc(C(C)C)n3)C2)c1 (stereo unspecified) ?
STAT3 inh: 12; STAT1 inh: 5; APP 5'UTR act: -6; STAT3 activator: 94; NF-kB neuron act: 1.2; STAT1 act: 94

What do the screens show for `O=c1cc(-c2ccc3c(c2)OCCO3)oc2ccc(Cl)cc12`?
STAT3 inh: 10; STAT1 inh: -46; APP 5'UTR act: 214*; STAT3 activator: 94; NF-kB neuron act: 7.2*; STAT1 act: 142*

What do the screens show for `Cc1ccc(C2=Nc3ccccc3N=C(C(Cl)Cl)C2)cc1`?
STAT3 inh: 21; STAT1 inh: 9; APP 5'UTR act: 109; STAT3 activator: 84; NF-kB neuron act: 4*; STAT1 act: 91

Results for COC(c1ccccc1)c1nnc(CCC(=O)N(C)CCCC2CCCC2)o1 (stereo unspecified) ?
STAT3 inh: -2; STAT1 inh: -20; APP 5'UTR act: 9; STAT3 activator: 106; NF-kB neuron act: 1.8; STAT1 act: 117

What do the screens show for `COCCn1c(C)cc(C2=NNC(=Nc3ccccc3F)SC2)c1C`?
STAT3 inh: 94*; STAT1 inh: 73*; APP 5'UTR act: -52; STAT3 activator: 22; NF-kB neuron act: 0.27; STAT1 act: 32

How did CN(C(=O)c1cccnc1)c1nnc(-c2cnccn2)s1 do in these assays?
STAT3 inh: 10; STAT1 inh: -18; APP 5'UTR act: 7; STAT3 activator: 95; NF-kB neuron act: 1.3; STAT1 act: 117

What do the screens show for `Cc1ccc2c(Cl)cc(Cl)c(OCC(=O)Nc3ccc(C)c(S(=O)(=O)N(C)C)c3)c2n1`?
STAT3 inh: -5; STAT1 inh: -2; APP 5'UTR act: 3; STAT3 activator: 104; NF-kB neuron act: 0.99; STAT1 act: 102

How did Cc1ccc(-n2c(C)cc(C3=NNC(=NC4CC4)SC3)c2C)cc1C do in these assays?
STAT3 inh: -10; STAT1 inh: -24; APP 5'UTR act: 155*; STAT3 activator: 104; NF-kB neuron act: 0.58; STAT1 act: 122

How did Cc1ccccc1CC1(CO)CCCN(Cc2nc(-c3cccs3)oc2C)C1 (stereo unspecified) do in these assays?
STAT3 inh: 2; STAT1 inh: -4; APP 5'UTR act: -2; STAT3 activator: 103; NF-kB neuron act: 1.5; STAT1 act: 104

Results for COc1ccccc1NC(=O)/C=C/c1ccc2c(c1)OCO2 ?
STAT3 inh: 0; STAT1 inh: -39; APP 5'UTR act: 45; STAT3 activator: 108; NF-kB neuron act: 2.1; STAT1 act: 134*

Results for COc1ccc2c(c1)oc(=O)c1ccccc12 ?
STAT3 inh: 11; STAT1 inh: -20; APP 5'UTR act: 14; STAT3 activator: 92; NF-kB neuron act: 1.5; STAT1 act: 118

Results for O=C(c1cc(COc2ccc3ncccc3c2)on1)N1CCCC(O)C1 (stereo unspecified) ?
STAT3 inh: 19; STAT1 inh: 23; APP 5'UTR act: 4; STAT3 activator: 87; NF-kB neuron act: 0.96; STAT1 act: 78

Results for O=C(CSCc1ccco1)c1cccs1 ?
STAT3 inh: 2; STAT1 inh: -27; APP 5'UTR act: 170*; STAT3 activator: 104; NF-kB neuron act: 1.9; STAT1 act: 124

How did CC(C)c1ccc(OCC(=O)N2CCCCCC2)c(Br)c1 do in these assays?
STAT3 inh: -5; STAT1 inh: -40; APP 5'UTR act: 33; STAT3 activator: 114; NF-kB neuron act: 1.7; STAT1 act: 137*

How did Cc1cc(C)nc(Nc2n[nH]c(-c3ccccc3Br)n2)n1 do in these assays?
STAT3 inh: 17; STAT1 inh: -1; APP 5'UTR act: -1; STAT3 activator: 87; NF-kB neuron act: 1.4; STAT1 act: 99

What do the screens show for `COc1ccc(N(C(=O)Cc2cccs2)C(C(=O)NC2CCCCC2)c2cccn2C)cc1OC` (stereo unspecified)?
STAT3 inh: 4; STAT1 inh: 1; APP 5'UTR act: -19; STAT3 activator: 99; NF-kB neuron act: 0.79; STAT1 act: 96

How did COc1cc(/C=N/O)ccc1OCc1ccc(C(=O)O)cc1 do in these assays?
STAT3 inh: 111*; STAT1 inh: 93*; APP 5'UTR act: -82; STAT3 activator: 9; NF-kB neuron act: 3.4*; STAT1 act: 13

What do the screens show for `CC(=O)Nc1ccc(NC2=C/C(=N/S(=O)(=O)c3cccs3)c3ccccc3C2=O)cc1`?
STAT3 inh: 66*; STAT1 inh: 90*; APP 5'UTR act: -35; STAT3 activator: 46; NF-kB neuron act: 0.16; STAT1 act: 15

What do the screens show for `CC1Cc2ccccc2N1C(=O)CSc1ncc(-c2ccc(F)cc2)n1C` (stereo unspecified)?
STAT3 inh: 2; STAT1 inh: -36; APP 5'UTR act: 104; STAT3 activator: 97; NF-kB neuron act: 0.93; STAT1 act: 133*

Results for C/C(Cn1nc([N+](=O)[O-])cc1C)=N\NC(=O)COc1c(Cl)cc(Cl)cc1Cl ?
STAT3 inh: -7; STAT1 inh: -8; APP 5'UTR act: -5; STAT3 activator: 102; NF-kB neuron act: 0.96; STAT1 act: 108

How did O=C(OCc1ccc(Cl)cc1)c1ccccc1C(=O)c1ccccc1 do in these assays?
STAT3 inh: 8; STAT1 inh: -2; APP 5'UTR act: 16; STAT3 activator: 98; NF-kB neuron act: 1.1; STAT1 act: 102

How did CCOc1ccccc1C(=O)N1CCN(c2cccc(Cl)c2)CC1 do in these assays?
STAT3 inh: -25; STAT1 inh: -5; APP 5'UTR act: -94; STAT3 activator: 122; NF-kB neuron act: 4*; STAT1 act: 105

Results for O=C(NCC1COc2ccccc2O1)c1ccc(NC(=O)c2ccco2)cc1 (stereo unspecified) ?
STAT3 inh: 5; STAT1 inh: -3; APP 5'UTR act: 3; STAT3 activator: 99; NF-kB neuron act: 1.1; STAT1 act: 103

What do the screens show for `[O-][n+]1c2c(c3c4non(O)c4ccc31)CCCC2`?
STAT3 inh: 5; STAT1 inh: 3; APP 5'UTR act: -4; STAT3 activator: 97; NF-kB neuron act: 1.2; STAT1 act: 97

Results for CCN1C(=O)/C(=C/C=C2/SCCN2C)SC1=S ?
STAT3 inh: 59*; STAT1 inh: -58; APP 5'UTR act: 106; STAT3 activator: 51; NF-kB neuron act: 4.7*; STAT1 act: 152*

How did CCCC(=O)Nc1sc2c(c1C#N)CCCCC2 do in these assays?
STAT3 inh: -17; STAT1 inh: -20; APP 5'UTR act: 14; STAT3 activator: 116; NF-kB neuron act: 3.9*; STAT1 act: 118

How did O=C(Nc1ccccc1)N1CCC(c2ccccc2)C1 (stereo unspecified) do in these assays?
STAT3 inh: 13; STAT1 inh: -41; APP 5'UTR act: 78; STAT3 activator: 90; NF-kB neuron act: 3.1; STAT1 act: 138*

What do the screens show for `O=C(c1ccccc1)N1CCSc2sccc2C1=O`?
STAT3 inh: 50*; STAT1 inh: 37*; APP 5'UTR act: -28; STAT3 activator: 61; NF-kB neuron act: 1.3; STAT1 act: 64

How did Cc1cccc(-c2nsc(SCC(=O)Nc3nccs3)n2)c1 do in these assays?
STAT3 inh: 0; STAT1 inh: -2; APP 5'UTR act: 19; STAT3 activator: 103; NF-kB neuron act: 1.4; STAT1 act: 102
